In ChEMBL document CHEMBL4312042, “In Silico Discovery of JMJD6 Inhibitors for Cancer Treatment” (ACS Med Chem Lett, 2019):
pIC50: −log10 of the molar value. Activity calls are given as the source filed them. No cut-off for these calls is given here.

Tests used:
[1] = biological target: T1, Bifunctional arginine demethylase and lysyl-hydroxylase JMJD6 (Homo sapiens, UniProt Q6NYC1); test: Inhibition of His-tagged JMJD6 (unknown origin) expressed in Escherichia coli BL21 (DE3) assessed as increase in H4 arginine 3 symmetrical dimethylation (H4R3me2s) content at 10 uM using core histone as substrate preincubated with enzyme for 10 mins followed by incubation with substrate for 1 hr by immunoblotting analysis
Summary of the method: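 Purified bacterially expressed JMJD6 incubated with core histones, with or without compound at 10 μM; product analysed by immunoblot for H4R3me2s with total histone H4 probed alongside.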

[2] = biological target: T1, Bifunctional arginine demethylase and lysyl-hydroxylase JMJD6; test: (§1) Inhibition of His-tagged JMJD6 (unknown origin) expressed in Escherichia coli BL21 (DE3) assessed as decrease in demethylase activity by measuring release of formaldehyde using core histone as substrate preincubated with enzyme for 10 mins followed by incubation with substrate for 1 hr measured following 2 hrs incubation with ammonium acetate/acetoacetanilide by fluorescence based analysis
Summary of the method: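 Bacterially expressed, purified JMJD6 mixed with core histones, with or without inhibitor across a concentration series; demethylation read as formaldehyde release; IC50 derived from the series; experiment run three times.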

L02 = test: Cytotoxicity in human LO2 cells assessed as reduction in cell proliferation incubated for 72 hrs by CellTiter 96 AQueous one solution cell proliferation assay; format: cell-based; conditions: l02, 72 h
[3] = biological target: T1, Bifunctional arginine demethylase and lysyl-hydroxylase JMJD6; test: Inhibition of JMJD6 in human HeLa cells assessed as H4R3me2S level at 10 uM incubated for 6 hrs by immunoblotting analysis; format: cell-based
Summary of the method: (§2)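 HeLa cells treated with or without compound at 10 μM for 6 h; lysates immunoblotted for H4R3me2s and HSP70R469me1.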

[4] = biological target: T1, Bifunctional arginine demethylase and lysyl-hydroxylase JMJD6; test: Inhibition of JMJD6 in human HeLa cells assessed as increase in HSP70R469me1 level at 10 uM incubated for 6 hrs by immunoblotting analysis; format: cell-based; summary of the method: as §2
[5] = biological target: T1, Bifunctional arginine demethylase and lysyl-hydroxylase JMJD6; test: Binding affinity to immobilized His-tagged JMJD6 (unknown origin) expressed in Escherichia coli BL21 (DE3) by biacore-binding assay
[6] = biological target: Histone lysine demethylase PHF8 (Homo sapiens) (UniProt Q9UPP1); test: as §1, with “Flag-tagged PHF8” for “His-tagged JMJD6”, “formaldehyde” for “decrease in demethylase activity by measuring”, “release” for “release of formaldehyde”
Histone lysine demethylase PHF8 (Homo sapiens), sequence (Q9UPP1 whole entry): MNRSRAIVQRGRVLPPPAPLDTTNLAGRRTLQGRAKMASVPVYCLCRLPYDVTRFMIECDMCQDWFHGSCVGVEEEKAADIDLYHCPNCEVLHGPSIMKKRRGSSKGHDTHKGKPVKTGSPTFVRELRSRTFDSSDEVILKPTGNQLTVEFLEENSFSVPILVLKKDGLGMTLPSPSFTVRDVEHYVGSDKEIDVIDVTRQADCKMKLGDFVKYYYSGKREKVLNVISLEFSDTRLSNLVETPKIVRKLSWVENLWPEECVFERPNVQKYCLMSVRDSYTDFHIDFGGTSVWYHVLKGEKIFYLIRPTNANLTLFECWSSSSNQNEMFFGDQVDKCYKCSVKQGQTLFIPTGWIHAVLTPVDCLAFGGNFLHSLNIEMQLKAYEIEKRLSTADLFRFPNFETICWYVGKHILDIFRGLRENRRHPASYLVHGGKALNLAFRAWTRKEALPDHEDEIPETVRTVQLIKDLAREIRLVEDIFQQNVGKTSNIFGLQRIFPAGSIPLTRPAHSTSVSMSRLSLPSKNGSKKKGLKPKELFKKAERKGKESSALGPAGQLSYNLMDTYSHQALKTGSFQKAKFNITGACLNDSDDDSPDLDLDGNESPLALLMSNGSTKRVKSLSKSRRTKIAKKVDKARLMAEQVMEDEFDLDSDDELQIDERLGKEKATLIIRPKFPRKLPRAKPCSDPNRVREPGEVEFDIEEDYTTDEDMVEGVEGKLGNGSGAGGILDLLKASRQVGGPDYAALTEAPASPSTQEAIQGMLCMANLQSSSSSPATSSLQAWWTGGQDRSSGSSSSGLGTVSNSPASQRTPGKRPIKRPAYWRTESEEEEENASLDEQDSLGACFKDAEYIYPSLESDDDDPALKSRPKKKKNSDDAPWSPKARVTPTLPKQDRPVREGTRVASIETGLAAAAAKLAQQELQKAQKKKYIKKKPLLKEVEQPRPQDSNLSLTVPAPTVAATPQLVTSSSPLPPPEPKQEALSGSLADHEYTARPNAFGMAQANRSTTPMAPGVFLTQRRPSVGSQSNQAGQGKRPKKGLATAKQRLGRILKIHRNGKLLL

[7] = biological target: Lysine-specific demethylase 5C (Homo sapiens) (UniProt P41229); test: as §1, with “Flag-tagged KDM5C” for “His-tagged JMJD6”, “formaldehyde” for “decrease in demethylase activity by measuring”, “release” for “release of formaldehyde”
Lysine-specific demethylase 5C (Homo sapiens), sequence (P41229 whole entry): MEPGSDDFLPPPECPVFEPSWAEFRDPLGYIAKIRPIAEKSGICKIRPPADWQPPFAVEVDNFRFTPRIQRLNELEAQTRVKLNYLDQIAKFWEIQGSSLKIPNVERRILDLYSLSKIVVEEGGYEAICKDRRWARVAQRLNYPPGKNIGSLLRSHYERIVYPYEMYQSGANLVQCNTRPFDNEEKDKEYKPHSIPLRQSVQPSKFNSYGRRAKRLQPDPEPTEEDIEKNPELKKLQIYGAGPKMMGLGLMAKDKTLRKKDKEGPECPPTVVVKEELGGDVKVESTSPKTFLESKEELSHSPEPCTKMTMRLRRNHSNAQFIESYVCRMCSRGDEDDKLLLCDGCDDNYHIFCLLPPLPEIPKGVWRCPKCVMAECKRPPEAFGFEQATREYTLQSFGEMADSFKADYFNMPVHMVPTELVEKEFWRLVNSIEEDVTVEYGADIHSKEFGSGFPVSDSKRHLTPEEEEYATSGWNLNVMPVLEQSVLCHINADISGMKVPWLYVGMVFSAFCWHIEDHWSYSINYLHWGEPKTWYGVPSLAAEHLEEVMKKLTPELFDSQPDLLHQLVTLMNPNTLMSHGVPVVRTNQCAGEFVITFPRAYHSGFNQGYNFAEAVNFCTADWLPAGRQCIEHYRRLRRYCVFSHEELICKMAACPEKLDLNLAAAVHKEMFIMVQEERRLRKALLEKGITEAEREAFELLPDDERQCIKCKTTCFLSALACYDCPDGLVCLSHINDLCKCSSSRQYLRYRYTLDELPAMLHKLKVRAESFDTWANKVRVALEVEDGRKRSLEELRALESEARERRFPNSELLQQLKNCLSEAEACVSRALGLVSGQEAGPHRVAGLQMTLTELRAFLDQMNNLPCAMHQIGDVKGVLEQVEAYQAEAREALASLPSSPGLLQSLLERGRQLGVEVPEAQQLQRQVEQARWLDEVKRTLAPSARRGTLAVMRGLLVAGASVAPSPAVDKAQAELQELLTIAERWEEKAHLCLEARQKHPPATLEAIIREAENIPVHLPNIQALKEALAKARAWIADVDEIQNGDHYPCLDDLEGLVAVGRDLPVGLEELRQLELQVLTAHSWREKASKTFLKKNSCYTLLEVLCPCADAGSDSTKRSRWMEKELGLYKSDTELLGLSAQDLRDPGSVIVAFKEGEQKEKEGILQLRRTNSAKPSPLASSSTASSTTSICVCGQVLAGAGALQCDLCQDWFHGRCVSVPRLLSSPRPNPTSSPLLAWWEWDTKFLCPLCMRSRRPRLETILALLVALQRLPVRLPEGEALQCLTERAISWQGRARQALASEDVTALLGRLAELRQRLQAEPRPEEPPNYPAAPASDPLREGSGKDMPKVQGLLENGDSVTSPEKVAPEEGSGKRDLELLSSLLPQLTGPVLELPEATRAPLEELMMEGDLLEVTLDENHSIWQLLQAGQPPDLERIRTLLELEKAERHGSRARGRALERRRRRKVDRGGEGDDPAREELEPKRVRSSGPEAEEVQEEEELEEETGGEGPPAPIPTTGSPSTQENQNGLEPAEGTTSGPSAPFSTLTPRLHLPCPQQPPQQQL

[8] = biological target: T2, Lysine-specific demethylase 3A (Homo sapiens) (UniProt Q9Y4C1); test: as §1, with “Flag-tagged KDM3A” for “His-tagged JMJD6”, “formaldehyde” for “decrease in demethylase activity by measuring”, “release” for “release of formaldehyde”
T2 sequence (whole entry): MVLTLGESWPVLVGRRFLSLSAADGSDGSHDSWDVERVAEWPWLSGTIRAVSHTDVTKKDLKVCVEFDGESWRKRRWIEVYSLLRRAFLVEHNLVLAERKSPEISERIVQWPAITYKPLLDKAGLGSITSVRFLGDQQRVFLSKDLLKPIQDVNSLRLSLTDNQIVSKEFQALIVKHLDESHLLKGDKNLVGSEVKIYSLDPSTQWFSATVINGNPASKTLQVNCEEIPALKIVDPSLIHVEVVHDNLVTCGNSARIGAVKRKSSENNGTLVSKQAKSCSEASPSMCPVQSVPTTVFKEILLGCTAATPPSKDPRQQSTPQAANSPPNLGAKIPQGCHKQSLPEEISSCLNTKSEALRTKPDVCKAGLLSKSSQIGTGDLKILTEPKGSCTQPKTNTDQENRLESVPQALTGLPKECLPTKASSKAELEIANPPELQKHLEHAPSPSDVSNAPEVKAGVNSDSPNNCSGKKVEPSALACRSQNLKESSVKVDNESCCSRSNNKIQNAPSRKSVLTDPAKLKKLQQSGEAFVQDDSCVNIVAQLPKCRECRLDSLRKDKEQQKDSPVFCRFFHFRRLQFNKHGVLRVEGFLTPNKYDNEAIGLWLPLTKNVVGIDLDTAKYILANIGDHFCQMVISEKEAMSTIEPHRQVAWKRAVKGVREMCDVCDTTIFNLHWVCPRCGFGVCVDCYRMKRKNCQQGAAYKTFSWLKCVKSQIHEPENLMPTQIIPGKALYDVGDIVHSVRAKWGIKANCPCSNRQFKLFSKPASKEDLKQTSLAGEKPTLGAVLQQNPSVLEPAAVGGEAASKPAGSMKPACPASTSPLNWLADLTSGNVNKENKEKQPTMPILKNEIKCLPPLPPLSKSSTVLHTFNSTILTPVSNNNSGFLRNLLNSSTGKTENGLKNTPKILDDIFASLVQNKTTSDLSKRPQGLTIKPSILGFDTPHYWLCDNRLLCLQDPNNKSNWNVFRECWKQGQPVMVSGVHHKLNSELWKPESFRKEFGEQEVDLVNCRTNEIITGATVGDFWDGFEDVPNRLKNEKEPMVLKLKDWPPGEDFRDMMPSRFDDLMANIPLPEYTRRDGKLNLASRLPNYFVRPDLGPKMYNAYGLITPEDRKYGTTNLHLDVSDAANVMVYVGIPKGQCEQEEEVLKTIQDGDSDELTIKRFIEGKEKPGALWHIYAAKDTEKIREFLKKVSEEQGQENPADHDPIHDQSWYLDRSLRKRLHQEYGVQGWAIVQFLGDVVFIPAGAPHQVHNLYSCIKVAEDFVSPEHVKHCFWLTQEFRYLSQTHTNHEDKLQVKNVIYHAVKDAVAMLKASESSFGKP

[9] = biological target: T3, Lysine-specific demethylase 4C (Homo sapiens) (UniProt Q9H3R0); test: as §1, with “Flag-tagged KDM4C” for “His-tagged JMJD6”, “formaldehyde” for “decrease in demethylase activity by measuring”, “release” for “release of formaldehyde”
T3 sequence (whole entry): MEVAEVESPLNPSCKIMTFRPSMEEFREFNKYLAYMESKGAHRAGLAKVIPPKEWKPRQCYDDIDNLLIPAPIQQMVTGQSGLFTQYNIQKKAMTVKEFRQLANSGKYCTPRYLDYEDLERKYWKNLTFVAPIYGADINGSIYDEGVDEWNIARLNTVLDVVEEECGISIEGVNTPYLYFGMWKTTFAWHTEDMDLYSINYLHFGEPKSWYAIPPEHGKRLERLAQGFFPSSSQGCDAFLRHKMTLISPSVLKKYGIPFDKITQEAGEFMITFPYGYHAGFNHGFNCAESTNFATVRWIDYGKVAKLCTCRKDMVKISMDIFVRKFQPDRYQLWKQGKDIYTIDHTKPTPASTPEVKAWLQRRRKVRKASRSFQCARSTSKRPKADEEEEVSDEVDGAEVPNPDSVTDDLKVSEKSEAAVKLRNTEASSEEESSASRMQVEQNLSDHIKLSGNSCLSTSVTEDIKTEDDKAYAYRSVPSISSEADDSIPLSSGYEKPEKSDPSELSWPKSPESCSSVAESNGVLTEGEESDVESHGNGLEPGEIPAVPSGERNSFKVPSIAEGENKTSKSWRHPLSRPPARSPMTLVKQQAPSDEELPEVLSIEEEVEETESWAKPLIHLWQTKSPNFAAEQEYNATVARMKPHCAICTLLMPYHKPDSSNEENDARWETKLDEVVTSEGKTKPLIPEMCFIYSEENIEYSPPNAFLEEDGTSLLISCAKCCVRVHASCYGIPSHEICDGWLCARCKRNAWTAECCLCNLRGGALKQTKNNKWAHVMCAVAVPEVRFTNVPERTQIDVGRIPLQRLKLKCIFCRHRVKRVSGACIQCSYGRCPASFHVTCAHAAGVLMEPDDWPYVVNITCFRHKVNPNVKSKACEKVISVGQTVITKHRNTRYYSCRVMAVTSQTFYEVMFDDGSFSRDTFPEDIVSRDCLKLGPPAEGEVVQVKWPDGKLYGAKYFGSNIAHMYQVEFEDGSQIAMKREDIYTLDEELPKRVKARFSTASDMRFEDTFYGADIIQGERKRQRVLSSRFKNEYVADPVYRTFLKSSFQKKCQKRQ

SMILES: CCOC(=O)c1csc(NC(=O)c2cc(C)on2)n1
- inhibition [1]: Active

SMILES: COCCn1cc(OC(C)=O)c2c1nc(C)n1c3ccccc3nc21
- inhibition [1]: Active

SMILES: Cc1ccc2oc(=O)c(-c3nc4cnccc4[nH]3)cc2c1
- pIC50 [2]: 6.66
- Activity (L02): Non-Toxic
- inhibition [1]: Active
- inhibition [3]: inactive
- inhibition [4]: Active
- Activity [5]: Active
- inhibition [6]: inactive
- inhibition [7]: inactive
- inhibition [8]: inactive
- inhibition [9]: inactive

SMILES: COCCN1CCOc2nc3c(C)cccc3cc2C1
- inhibition [1]: Active

SMILES: COc1ccc2oc(=O)c(-c3csc(C)n3)cc2c1
- inhibition [1]: Active
